Source: ChEMBL document CHEMBL1687750, “Nonclinical pharmacokinetics of oseltamivir and oseltamivir carboxylate in the central nervous system” (Antimicrob Agents Chemother, 2009)

Tested on: CCOC(=O)C1=C[C@@H](OC(CC)CC)[C@H](NC(C)=O)[C@@H](N)C1
Experiment: Activity of human MDR1-mediated drug permeability expressed in pig LLC-PK1 cells
Assay type: cell-based
Summary of the method: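 P-gp-transfected LLC-PK1 monolayers; 14C-labelled substrate (0.1 to 10 mM) plus Lucifer yellow added to the apical or basolateral donor side, ± elacridar 1 μM; 37°C, 5% CO2; acceptor sampled at 30 min and 1, 2, 3 h and counted by scintillation; Pe from the 3 h point, not corrected for marker flux; B-to-A/A-to-B ratio; three inserts per condition, mean.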

ATP-dependent translocase ABCB1 (Homo sapiens)
Km: 4.2 mM | Vmax: 0.000534 µmol/min
